The record followed here is ChEMBL document CHEMBL1681654, “Structure and activity relationship of 2-(substituted benzoyl)-hydroxyindoles as novel CaMKII inhibitors” (Bioorg Med Chem Lett, 2011).

This experiment can be described thus: Inhibition of recombinant CAMK2 expressed in Sf9 cells after 20 mins. Summed up:
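Baculovirus-expressed CaMKII from infected Sf9 cells (harvested day 3), purified on calmodulin affinity resin. Assayed in 25 mM Tris–HCl pH 7.5, 2 mM DTT, 10 mM MgCl₂, 0.1% CHAPS, 1 mM CaCl₂ with autocamtide-2 substrate, CaM and [γ-³³P]ATP (350–1500 cpm/pmol); 20 min, 30 °C. Reaction spotted onto P30 filtermat, washed with 75 mM phosphoric acid, counted by scintillation.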

One may read the IC50 as the point on the concentration scale where inhibition reaches its midpoint. For `COc1ccc(C(=O)c2cc3cc(O)ccc3[nH]2)cc1`, the IC50 was greater than 10 µM.

Regarding `O=C(c1ccc(Oc2ccccc2)cc1)c1cc2cc(O)ccc2[nH]1`, the half-maximal inhibitory concentration (IC50) is 0.61 µM.

With `Cc1ccc(C(=O)c2cc3cc(O)ccc3[nH]2)cc1`, the IC50 stood at 8.8 µM.

Regarding `O=C(c1ccc(F)cc1)c1cc2cc(O)ccc2[nH]1`, the half-inhibitory concentration (IC50) is greater than 10 µM.

Consider `COc1ccc(S(=O)(=O)N(CCO)c2ccccc2CN(C)C/C=C/c2ccc(Cl)cc2)cc1`, for which the IC50 is 1.6 µM.

For `O=C(c1ccc(Cl)cc1)c1cc2cc(O)ccc2[nH]1`, the IC50 is greater than 10 µM.

For `O=C(c1ccc(OC2CCNCC2)cc1)c1cc2cc(O)ccc2[nH]1`, the IC50 is greater than 10 µM.

As to `O=C(c1ccc(-c2ccccc2)cc1)c1cc2cc(O)ccc2[nH]1`, the IC50 is 6.4 µM.

On to `O=C(c1ccc(Oc2ccccc2)cc1)c1cc2cc(O)ncc2[nH]1`, for which the IC50 is 6.8 µM.

In the case of `O=C(c1cccc(Oc2ccccc2)c1)c1cc2cc(O)ccc2[nH]1`, the 50% inhibitory concentration (IC50) worked out at 1.7 µM.

Consider `O=C(c1cc2cc(O)ccc2[nH]1)c1ccccc1Oc1ccccc1`, for which the IC50 was determined as 1.8 µM.

As to `O=C(c1ccc(Oc2ccccc2)cc1)c1cc2ccc(O)cc2[nH]1`, the IC50 amounted to 2.3 µM.

With `O=C(O)Cn1c(C(=O)c2ccc(Oc3ccccc3)cc2)cc2cc(O)ccc21`, the IC50 turned out to be 1.8 µM.

For `O=C(c1ccc(Oc2ccccc2)cc1)c1cc2nc(O)ccc2[nH]1`, the IC50 was greater than 10 µM.

As to `O=C(c1ccc(Oc2ccccc2)cc1)c1cc2cc(O)ccc2n1CCO`, the IC50 came out at 1.9 µM.

For the molecule `CN1CCC(Oc2ccc(C(=O)c3cc4cc(O)ccc4[nH]3)cc2)CC1`, the IC50 was greater than 10 µM.

As to `CC(=O)N1CCC(Oc2ccc(C(=O)c3cc4cc(O)ccc4[nH]3)cc2)CC1`, the IC50 is 9.9 µM.

On to `Cn1c(C(=O)c2ccc(Oc3ccccc3)cc2)cc2cc(O)ccc21`, for which the 50% inhibitory concentration (IC50) turned out to be 1.3 µM.

For `CCOC(=O)Cn1c(C(=O)c2ccc(Oc3ccccc3)cc2)cc2cc(O)ccc21`, the IC50 was found to be 0.77 µM.

Take `O=C(c1ccc(OC2CCCCC2)cc1)c1cc2cc(O)ccc2[nH]1`: the half-maximal inhibitory concentration (IC50) was found to be 2.3 µM.

Regarding `O=C(c1ccc(Oc2ccccc2)cc1)c1cc2cc(O)ccc2n1S(=O)(=O)c1ccccc1`, the IC50 was greater than 10 µM.

Consider `O=C(c1ccc(OC(F)(F)F)cc1)c1cc2cc(O)ccc2[nH]1`, for which the IC50 was greater than 10 µM.

Consider `O=C(c1ccc(OC2CCCC2)cc1)c1cc2cc(O)ccc2[nH]1`, for which the IC50 is 3.9 µM.

With `O=C(c1ccc(OC2CCOC2)cc1)c1cc2cc(O)ccc2[nH]1` (stereo unspecified), the IC50 is 6.8 µM.

Consider `O=C(c1ccccc1)c1cc2cc(O)ccc2[nH]1`, for which the IC50 worked out at 10 µM.

In the case of `O=C(c1ccc(Oc2ccccc2)cc1)c1cc2ccccc2[nH]1`, the IC50 is 7.5 µM.
